Hits are enriched below; roughly 2.3% of the tested compounds scored in any of these assays.
TRPC4 act – opens the mouse TRPC4 cation channel; AID 2237; B-score at 10 µM; 310,000 tested, 0.49% active; HEK293 TRPC4beta/mu-opioid, Fluo4 calcium fluorescence; hits give high values;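 active = B-score above 5 SD of library B-scores, and initial fluorescence ratio not above library mean plus 5 SD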;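 note: positive B-score marks a calcium rise read as TRPC4 activation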
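Assay system: HEK293 stable line with TRPC4beta plus mu-opioid receptor; schedule: 45 min room-temperature Fluo4 loading, 110 s read; technique: kinetic Fluo4 calcium fluorescence; evaluation: integrated baseline-normalised fluorescence ratio, converted to per-well B score; controls: buffer (low) and maximal DAMGO (high)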
TRPC6 act – mouse TRPC6 channel activation; Q61143; HEK293-TRPC6 membrane potential dye fluorescence; hits give high values; B-score at 10 µM; 310,000 tested, 0.13% active;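 active = B-score of the integrated fluorescence ratio above library mean plus 3 SD, and starting fluorescence ratio within library mean plus 5 SD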;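 note: higher score means more depolarization so channel activation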
Target sequence (Q61143 whole entry, looked up): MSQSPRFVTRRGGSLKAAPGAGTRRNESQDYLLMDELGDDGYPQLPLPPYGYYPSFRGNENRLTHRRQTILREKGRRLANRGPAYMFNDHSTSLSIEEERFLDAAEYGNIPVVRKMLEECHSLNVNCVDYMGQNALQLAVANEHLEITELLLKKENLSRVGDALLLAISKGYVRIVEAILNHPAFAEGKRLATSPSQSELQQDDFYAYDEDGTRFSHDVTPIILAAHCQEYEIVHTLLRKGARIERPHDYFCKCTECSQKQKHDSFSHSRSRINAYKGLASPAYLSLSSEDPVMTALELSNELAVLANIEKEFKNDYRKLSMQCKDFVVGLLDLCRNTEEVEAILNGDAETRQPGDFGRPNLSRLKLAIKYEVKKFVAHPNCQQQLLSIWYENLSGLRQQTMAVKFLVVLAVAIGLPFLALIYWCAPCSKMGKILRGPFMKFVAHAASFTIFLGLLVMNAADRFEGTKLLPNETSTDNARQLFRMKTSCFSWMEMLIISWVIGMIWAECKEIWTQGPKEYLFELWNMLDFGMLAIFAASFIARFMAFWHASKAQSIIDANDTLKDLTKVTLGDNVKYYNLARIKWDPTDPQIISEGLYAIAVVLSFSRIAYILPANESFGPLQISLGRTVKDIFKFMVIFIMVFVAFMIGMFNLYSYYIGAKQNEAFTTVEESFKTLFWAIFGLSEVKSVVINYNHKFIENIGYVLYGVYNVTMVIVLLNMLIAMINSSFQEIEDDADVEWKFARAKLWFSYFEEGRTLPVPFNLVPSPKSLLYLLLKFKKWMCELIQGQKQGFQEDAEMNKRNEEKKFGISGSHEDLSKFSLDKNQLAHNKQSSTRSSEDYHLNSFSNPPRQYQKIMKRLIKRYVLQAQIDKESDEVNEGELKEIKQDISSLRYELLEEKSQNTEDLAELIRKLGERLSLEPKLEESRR
TRPC4 inh – blocks the mouse TRPC4 cation channel; Q9QUQ5; HEK293 TRPC4beta/mu-opioid, DAMGO-evoked Fluo4 calcium flux; hits give low values; B-score at 10 µM; 300,000 tested, 0.39% active; AID 2247;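 active = B-score over 3 SD under the library average, no early fluorescence shift, positive overall ratio signal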
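test system = HEK293 cells with stable TRPC4beta plus mu-opioid receptor expression | detection = Fluo4 Ca2+ flux fluorescence | read-out = integrated fluorescence ratio relative to baseline, converted to per-well B score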
TRPC4 PAM – allosterically enhances the mouse TRPC4 cation channel; HEK293 TRPC4beta/mu-opioid, DAMGO EC20, Fluo-4 Ca2+ flux; hits give high values; B-score at 10 µM; 310,000 tested, 0.42% active;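 active = B-score of calcium response area above 5 SD of library B-scores, with initial fluorescence ratio within 5 SD of library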
TRPC6 inhibitor – blocks the mouse TRPC6 cation channel; Q61143; HEK293-TRPC6, membrane potential dye, ACh-evoked depolarization; hits give low values; B-score at 10 µM; 310,000 tested, 1.1% active;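 active = B-score under library mean minus 3 SD, initial fluorescence not abnormally high, positive integrated signal ratio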;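 note: B-score derived from integrated fluorescence ratio over the kinetic read; more negative B-score means stronger inhibition of depolarization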
A number is an active result; 0 = inactive.

SMILES	TRPC4 act	TRPC6 act	TRPC4 inh	TRPC4 PAM	TRPC6 inhibitor
Clc1ccc(OCCn2ccnc2)c(Br)c1	0	0	0	21	0
CCCn1c(-c2ccc(F)cc2)n[nH]c1=S	0	0	0	0	0
CCOC(=O)CC(=O)CSc1ccc2nnc(-c3ccc(F)cc3)n2n1	0	0	0	0	0
O=C(c1cc2c(s1)-c1ccccc1S(=O)(=O)C2)N1CCN(Cc2ccccc2)CC1	0	0	0	10	0
CC(=O)n1cc([C@H]2C=C(C(N)=O)O[C@@H](OCc3ccc(CO)cc3)C2)c2ccccc21	51	0	0	0	0
O=C(CCC(=O)N1CCOCC1)Nc1ccc(Cl)c(Cl)c1	0	0	0	0	0
CCOC(=O)c1cnc2c(C)cccc2c1NCCc1ccc(OC)c(OC)c1	0	0	-6	0	0
Cc1cc(NC(=O)CSc2nc(=O)n(CCCN(C)C)c3c2CCCC3)no1	0	0	0	0	0
N=c1c2c(n(Cc3cccc(Cl)c3)c3c1CCC3)CCCC2	0	0	0	0	0
CCOC(=O)C1CCCN(C(=O)c2cccc(NC(=O)C(CC)CC)c2)C1 (stereo unspecified)	0	0	0	0	0
CC1=C(C/C=C(\C)CCC[C@H](C)CCC[C@H](C)CCCC(C)C)C(=O)c2ccccc2C1=O	0	0	0	0	0
COc1ccc(CN(C(=O)c2snc(C(N)=O)c2N)C(CC(C)C)C(=O)NC2CCCCC2)cc1 (stereo unspecified)	0	0	-7	0	0
COc1ccc(N2CCN(C(=O)c3ccc(N(C)S(=O)(=O)c4ccc(OC)cc4)cc3)CC2)cc1	0	0	0	0	0
O=S(=O)(NCCSc1ccccn1)c1ccc(Br)cc1	0	0	0	0	0
CC(=O)Nc1cccc(NC(=O)COC(=O)CO/N=C(\C)c2ccc3c(c2)OCO3)c1	0	0	0	0	0
O=C(Nc1nnc(-c2ccc3c(c2)CCCC3)o1)c1ccccc1Cl	0	0	0	0	0
Cc1cc(C)c(C)c(OCC(=O)N2CCCCCC2)c1	0	0	0	0	0
Cc1cnc(CN(C)C(=O)CC2C(=O)NCCN2CCCc2ccccc2)[nH]1 (stereo unspecified)	0	0	0	0	0
FC(F)(F)c1cnc(Sc2ncn[nH]2)c(Cl)c1	0	0	0	0	0
Cc1ccc(CNC(=O)c2cc3c(=O)n4ccccc4nc3n(Cc3ccco3)c2=N)cc1	0	0	0	0	0
C/C(=N\NC(=O)c1ccc2ccccc2c1)c1cccs1	0	0	0	0	0
CCc1cc(=O)oc2c(CNCc3ccccc3F)c(O)c(Cl)cc12	0	0	0	17	0
O=C(NCCCN1CCN(c2ccccc2)CC1)Nc1ccccc1C(F)(F)F	0	0	-6	0	0
Cc1cc(C)c(S(=O)(=O)NCc2cccs2)cc1C	0	0	0	13	0
COc1cc(NC(=O)c2cc(CC(C)C)on2)c(OC)cc1Cl	0	0	0	10	0
SMILES	TRPC4 act	TRPC6 act	TRPC4 inh	TRPC4 PAM	TRPC6 inhibitor
CC(NCCC1(Cc2ccccc2Cl)CCOC(C)(C)C1)c1cccs1 (stereo unspecified)	68	0	0	0	0
C=CCn1c(CCNC(=O)C(C)(C)C)nc2ccccc21	146	0	0	0	0
O=C(c1ccc(S(=O)(=O)Nc2ccccc2)cc1)N1CCCC(C(F)(F)F)C1 (stereo unspecified)	54	0	0	0	0
CCn1cc(CN2CCC(n3nccc3NC(=O)CCc3ccccc3)CC2)cn1	73	0	0	0	0
O=S(=O)(Cc1noc(-c2ccccc2Cl)n1)c1ccccn1	0	0	0	0	0
O=C(Cc1cccs1)NNC(=S)NC(=O)c1ccccc1	52	0	0	0	0
COc1ccc(CSCCN)cc1Cl	103	0	0	0	0
Cc1[nH]c2ccccc2c1CN1CCN(c2ccccn2)CC1	0	0	0	0	0
Cc1onc(-c2c(F)cccc2Cl)c1C(=O)N1CCN(c2ncc(Br)cn2)CC1	86	0	0	0	0
CCOC(=O)C1CCN(C(c2ccccn2)c2c(C)[nH]c3ccccc23)CC1 (stereo unspecified)	0	0	0	0	-5.8
COc1cc(CN2CCN(Cc3ccc(SC)cc3)CC2)cc(OC)c1O	0	0	0	0	0
CN1CCN(S(=O)(=O)c2ccc(Cl)cc2)CC1	48	0	0	0	0
COc1ccc(C(=O)NCCc2cnc[nH]2)cc1OC	0	0	0	0	0
CCOC(=O)C1(CC2CC2)CCN(Cc2cnc(-c3ccccc3C)nc2)CC1	118	0	0	0	0
C/C(=N/Nc1ccnc2cc(Cl)ccc12)c1ccc(N)cc1	63	0	0	0	0
Cc1cc(OCC(=O)N2CCCC2)cc(C)c1Cl	84	0	0	0	0
CCOC(=O)C1(Cc2ccccc2)CCN(CC2CC=CCC2)CC1 (stereo unspecified)	0	0	-6	0	0
COc1ccc(OCC(O)CNC2CCCC2)cc1 (stereo unspecified)	0	0	0	0	0
Cc1ccc(NC(=S)N(CCCN(C)C)Cc2cc3cc4c(cc3[nH]c2=O)OCO4)c(C)c1	0	0	-6	0	0
CCn1ccnc1CN1CCC(n2nccc2NC(=O)CCc2ccccc2)CC1	0	0	0	0	0
CCCn1c(SCC(=O)NC(=O)Nc2ccc(C)cc2C)n[nH]c1=O	0	0	0	12	0
CC(OCC(O)CN(C)CCOc1ccccc1)c1ccc(Cl)cc1 (stereo unspecified)	0	0	-6	0	0
N=c1oc2ccc(Br)cc2cc1C(=O)NCc1ccc(F)cc1	0	0	0	12	0
COc1ccccc1N1CCN(CCCNC(=O)Nc2ccccc2)CC1	0	0	-6	0	0
CNCCCOc1ccc(C)cc1Br	0	0	0	14	0
Cc1nc2cc(C(F)(F)F)ccc2n1C1CCN(CC(=O)N2CCCC2)CC1	0	0	0	0	0
Nc1ccc(-c2nc3c(ccc4ccccc43)[nH]2)cc1	0	0	0	0	-9.5
COc1ccc(N2C(=O)C3CCCN3C2c2ccc(C)o2)cc1Cl (stereo unspecified)	0	0	0	0	0

Source: PubChem BioAssay
